ChEMBL document CHEMBL4145582, “Cytotoxic and Antibacterial Eremophilane Sesquiterpenes from the Marine-Derived Fungus Cochliobolus lunatus SCSIO41401” (J Nat Prod, 2018)
≈ marks a conversion by molar mass, not a printed value. Values belong to the molecule of their own block, whether it stands above or below them. Calls of active or inactive are those of the source. The rule behind the calls is not given here.

Experiments:
786-0 = assay: Cytotoxicity against human 786-O cells after 72 hrs by CCK8 assay; type: functional, cell-based; settings: 786-0, 72 h
Outline: (§1)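 Renal cancer lines ACHN, 786-O and OS-RC-2; cell viability read by CCK-8 assay, with sorafenib as positive control.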

OS-RC-2 = assay: Cytotoxicity against human OS-RC2 cells after 72 hrs by CCK8 assay; type: functional, cell-based; settings: OS-RC-2, 72 h; outline: as §1
Pasteurella multocida = assay: Antimicrobial activity against Pasteurella multocida subsp. multocida ATCC 43137 after 24 hrs by serial dilution method; type: functional; settings: ATCC 43137, 24 h
Outline: (§2)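 Serial broth dilution in 96-well microtiter plates. Compounds and controls are dissolved in DMSO as stock. Bacteria are grown overnight at 37 °C, then diluted to 10^6 cfu/mL. E. coli and S. aureus are grown in Luria–Bertani broth. P. multocida and E. rhusiopathiae are grown in trypticase soy broth with 10% calf serum. Plates are incubated at 37 °C for 24 h and read at 630 nm.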

Escherichia coli = assay: Antimicrobial activity against Escherichia coli ATCC 25922 after 24 hrs by serial dilution method; type: functional; settings: ATCC 25922, 24 h; outline: as §2
ACHN [1] = assay: Cytotoxicity against human ACHN cells after 72 hrs by CCK8 assay; type: functional, cell-based; outline: as §1
[2] = tested on: Erysipelothrix rhusiopathiae; assay: Antimicrobial activity against Erysipelothrix rhusiopathiae ATCC 19414 after 24 hrs by serial dilution method; type: functional; settings: ATCC 19414, 24 h; outline: as §2
Staphylococcus aureus = assay: Antimicrobial activity against Staphylococcus aureus subsp. aureus Rosenbach ATCC 25923 after 24 hrs by serial dilution method; type: functional; settings: Rosenbach ATCC 25923, 24 h; outline: as §2
HepG2 = assay: Cytotoxicity against human HepG2 cells after 6 days by MTT assay; type: functional, cell-based; settings: HepG2, 144 h
Outline: (§3)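 HepG-2 and SGC7901 cells; growth inhibition read by MTT method, with 5-fluorouracil as positive control.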

SGC-7901 = assay: Cytotoxicity against human SGC7901 cells after 6 days by MTT assay; type: functional, cell-based; settings: SGC-7901, 144 h; outline: as §3
ACHN [3] = assay: Induction of apoptosis in human ACHN cells assessed as early apoptotic cells at 2 uM after 48 hrs by Annexin V-FITC/propidium iodide staining based flow cytometric method (reference value: 0%); type: functional
Outline: (§4)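 ACHN cells are treated at 1, 2 and 4 μM for 24, 48 and 72 h. Cells are then double-stained with annexin V-FITC and propidium iodide and analysed by flow cytometry. Early apoptotic, late apoptotic, necrotic and viable fractions are quantified.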

ACHN [4] = assay: Induction of apoptosis in human ACHN cells assessed as late apoptotic cells at 4 uM after 48 hrs by Annexin V-FITC/propidium iodide staining based flow cytometric method (reference value: 0%); type: functional; outline: as §4
ACHN [5] = assay: Induction of apoptosis in human ACHN cells assessed as late apoptotic cells at 4 uM after 24 hrs by Annexin V-FITC/propidium iodide staining based flow cytometric method (reference value: 0%); type: functional; outline: as §4
ACHN [6] = assay: Induction of apoptosis in human ACHN cells assessed as viable cells at 4 uM after 48 hrs by Annexin V-FITC/propidium iodide staining based flow cytometric method (reference value: 100%); type: functional; settings: read-out: Activity; outline: as §4
ACHN [7] = assay: Induction of apoptosis in human ACHN cells assessed as early apoptotic cells at 4 uM after 24 hrs by Annexin V-FITC/propidium iodide staining based flow cytometric method (reference value: 0%); type: functional; outline: as §4
ACHN [8] = assay: Induction of apoptosis in human ACHN cells assessed as late apoptotic cells at 1 uM after 48 hrs by Annexin V-FITC/propidium iodide staining based flow cytometric method (reference value: 0%); type: functional; outline: as §4
ACHN [9] = assay: Induction of apoptosis in human ACHN cells assessed as necrotic cells at 1 uM after 24 hrs by Annexin V-FITC/propidium iodide staining based flow cytometric method (reference value: 0%); type: functional; outline: as §4
ACHN [10] = assay: Induction of apoptosis in human ACHN cells assessed as early apoptotic cells at 1 uM after 24 hrs by Annexin V-FITC/propidium iodide staining based flow cytometric method (reference value: 0%); type: functional; outline: as §4
ACHN [11] = assay: Induction of apoptosis in human ACHN cells assessed as late apoptotic cells at 1 uM after 72 hrs by Annexin V-FITC/propidium iodide staining based flow cytometric method (reference value: 0%); type: functional; outline: as §4
ACHN [12] = assay: Induction of apoptosis in human ACHN cells assessed as early apoptotic cells at 1 uM after 72 hrs by Annexin V-FITC/propidium iodide staining based flow cytometric method (reference value: 0%); type: functional; outline: as §4
ACHN [13] = assay: Induction of apoptosis in human ACHN cells assessed as early apoptotic cells at 1 uM after 48 hrs by Annexin V-FITC/propidium iodide staining based flow cytometric method (reference value: 0%); type: functional; outline: as §4
ACHN [14] = assay: Induction of apoptosis in human ACHN cells assessed as viable cells at 4 uM after 24 hrs by Annexin V-FITC/propidium iodide staining based flow cytometric method (reference value: 100%); type: functional; settings: read-out: Activity; outline: as §4
ACHN [15] = assay: Induction of apoptosis in human ACHN cells assessed as necrotic cells at 2 uM after 48 hrs by Annexin V-FITC/propidium iodide staining based flow cytometric method (reference value: 0%); type: functional; outline: as §4
ACHN [16] = assay: Induction of apoptosis in human ACHN cells assessed as necrotic cells at 1 uM after 48 hrs by Annexin V-FITC/propidium iodide staining based flow cytometric method (reference value: 0%); type: functional; outline: as §4
ACHN [17] = assay: Induction of apoptosis in human ACHN cells assessed as necrotic cells at 4 uM after 72 hrs by Annexin V-FITC/propidium iodide staining based flow cytometric method (reference value: 0%); type: functional; outline: as §4
ACHN [18] = assay: Induction of apoptosis in human ACHN cells assessed as early apoptotic cells at 4 uM after 48 hrs by Annexin V-FITC/propidium iodide staining based flow cytometric method (reference value: 0%); type: functional; outline: as §4
ACHN [19] = assay: Induction of apoptosis in human ACHN cells assessed as viable cells at 1 uM after 72 hrs by Annexin V-FITC/propidium iodide staining based flow cytometric method (reference value: 100%); type: functional; settings: read-out: Activity; outline: as §4
ACHN [20] = assay: Induction of apoptosis in human ACHN cells assessed as viable cells at 2 uM after 48 hrs by Annexin V-FITC/propidium iodide staining based flow cytometric method (reference value: 100%); type: functional; settings: read-out: Activity; outline: as §4
ACHN [21] = assay: Induction of apoptosis in human ACHN cells assessed as early apoptotic cells at 2 uM after 24 hrs by Annexin V-FITC/propidium iodide staining based flow cytometric method (reference value: 0%); type: functional; outline: as §4
ACHN [22] = assay: Induction of apoptosis in human ACHN cells assessed as necrotic cells at 1 uM after 72 hrs by Annexin V-FITC/propidium iodide staining based flow cytometric method (reference value: 0%); type: functional; outline: as §4
ACHN [23] = assay: Induction of apoptosis in human ACHN cells assessed as late apoptotic cells at 2 uM after 24 hrs by Annexin V-FITC/propidium iodide staining based flow cytometric method (reference value: 0%); type: functional; outline: as §4
ACHN [24] = assay: Induction of apoptosis in human ACHN cells assessed as necrotic cells at 2 uM after 72 hrs by Annexin V-FITC/propidium iodide staining based flow cytometric method (reference value: 0%); type: functional; outline: as §4
ACHN [25] = assay: Induction of apoptosis in human ACHN cells assessed as late apoptotic cells at 4 uM after 72 hrs by Annexin V-FITC/propidium iodide staining based flow cytometric method (reference value: 0%); type: functional; outline: as §4
ACHN [26] = assay: Induction of apoptosis in human ACHN cells assessed as early apoptotic cells at 4 uM after 72 hrs by Annexin V-FITC/propidium iodide staining based flow cytometric method (reference value: 0%); type: functional; outline: as §4
ACHN [27] = assay: Induction of apoptosis in human ACHN cells assessed as late apoptotic cells at 1 uM after 24 hrs by Annexin V-FITC/propidium iodide staining based flow cytometric method (reference value: 0%); type: functional; outline: as §4
ACHN [28] = assay: Cell cycle arrest in human ACHN cells at 1 to 4 uM after 24 to 72 hrs by propidium iodide staining based flow cytometric method; type: functional
ACHN [29] = assay: Induction of apoptosis in human ACHN cells assessed as viable cells at 2 uM after 72 hrs by Annexin V-FITC/propidium iodide staining based flow cytometric method (reference value: 100%); type: functional; settings: read-out: Activity; outline: as §4
ACHN [30] = assay: Induction of apoptosis in human ACHN cells assessed as late apoptotic cells at 2 uM after 72 hrs by Annexin V-FITC/propidium iodide staining based flow cytometric method (reference value: 0%); type: functional; outline: as §4
ACHN [31] = assay: Induction of apoptosis in human ACHN cells assessed as viable cells at 1 uM after 48 hrs by Annexin V-FITC/propidium iodide staining based flow cytometric method (reference value: 100%); type: functional; settings: read-out: Activity; outline: as §4
ACHN [32] = assay: Induction of apoptosis in human ACHN cells assessed as viable cells at 4 uM after 72 hrs by Annexin V-FITC/propidium iodide staining based flow cytometric method (reference value: 100%); type: functional; settings: read-out: Activity; outline: as §4
ACHN [33] = assay: Induction of apoptosis in human ACHN cells assessed as late apoptotic cells at 2 uM after 48 hrs by Annexin V-FITC/propidium iodide staining based flow cytometric method (reference value: 0%); type: functional; outline: as §4
ACHN [34] = assay: Induction of apoptosis in human ACHN cells assessed as viable cells at 1 uM after 24 hrs by Annexin V-FITC/propidium iodide staining based flow cytometric method (reference value: 100%); type: functional; settings: read-out: Activity; outline: as §4
ACHN [35] = assay: Induction of apoptosis in human ACHN cells assessed as early apoptotic cells at 2 uM after 72 hrs by Annexin V-FITC/propidium iodide staining based flow cytometric method (reference value: 0%); type: functional; outline: as §4
ACHN [36] = assay: Induction of apoptosis in human ACHN cells assessed as necrotic cells at 4 uM after 24 hrs by Annexin V-FITC/propidium iodide staining based flow cytometric method (reference value: 0%); type: functional; outline: as §4
ACHN [37] = assay: Induction of apoptosis in human ACHN cells assessed as necrotic cells at 4 uM after 48 hrs by Annexin V-FITC/propidium iodide staining based flow cytometric method (reference value: 0%); type: functional; outline: as §4
ACHN [38] = assay: Induction of apoptosis in human ACHN cells assessed as viable cells at 2 uM after 24 hrs by Annexin V-FITC/propidium iodide staining based flow cytometric method (reference value: 100%); type: functional; settings: read-out: Activity; outline: as §4
ACHN [39] = assay: Induction of apoptosis in human ACHN cells assessed as necrotic cells at 2 uM after 24 hrs by Annexin V-FITC/propidium iodide staining based flow cytometric method (reference value: 0%); type: functional; outline: as §4

MIC (Pasteurella multocida): > 100 µg/mL
MIC (Escherichia coli): > 100 µg/mL
MIC [2]: > 100 µg/mL
MIC (Staphylococcus aureus): > 100 µg/mL
Compound: CC[C@@H]1OC(=O)c2cc(O)ccc21
IC50 (786-0): > 50 µM
IC50 (OS-RC-2): > 50 µM
IC50 (ACHN [1]): > 50 µM
IC50 (HepG2): > 50 µM
IC50 (SGC-7901): > 50 µM

MIC (Escherichia coli): 25 µg/mL (≈ 43 µM)
Compound: CN[C@@H]1[C@H](O[C@H]2[C@H](O[C@H]3[C@H](O)[C@@H](O)[C@H](N=C(N)N)[C@@H](O)[C@@H]3N=C(N)N)O[C@@H](C)[C@]2(O)C=O)O[C@@H](CO)[C@H](O)[C@H]1O [STREPTOMYCIN]

MIC (Pasteurella multocida): > 100 µg/mL
MIC (Escherichia coli): > 100 µg/mL
MIC [2]: > 100 µg/mL
MIC (Staphylococcus aureus): > 100 µg/mL
Compound: C=C(/C=N/O)[C@]1(OC)C[C@@]2(C)C(=CC1=O)C=C[C@H](OC(=O)/C=C/C(C)=C/[C@@H](C)CC)[C@@H]2C
Activity (ACHN [3]): 2.3%
Activity (ACHN [4]): 11.3%
IC50 (786-0): 27 µM
Activity (ACHN [5]): 1.1%
viability at 4 µM (ACHN [6]): 50%
Activity (ACHN [7]): 1.1%
Activity (ACHN [8]): 1.2%
Activity (ACHN [9]): 5.5%
IC50 (OS-RC-2): > 50 µM
Activity (ACHN [10]): 0.6%
Activity (ACHN [11]): 1.1%
Activity (ACHN [12]): 1.8%
Activity (ACHN [13]): 1.3%
viability at 4 µM (ACHN [14]): 76%
Activity (ACHN [15]): 9.3%
Activity (ACHN [16]): 6%
Activity (ACHN [17]): 0.8%
Activity (ACHN [18]): 19.2%
viability at 1 µM (ACHN [19]): 90.8%
viability at 2 µM (ACHN [20]): 87.1%
IC50 (ACHN [1]): 3.1 µM
Activity (ACHN [21]): 0.8%
Activity (ACHN [22]): 6.2%
Activity (ACHN [23]): 0.7%
Activity (ACHN [24]): 9%
Activity (ACHN [25]): 8.5%
Activity (ACHN [26]): 83.8%
Activity (ACHN [27]): 0.7%
Activity (ACHN [28]): inactive
viability at 2 µM (ACHN [29]): 80.5%
Activity (ACHN [30]): 3.8%
viability at 1 µM (ACHN [31]): 91.4%
viability at 4 µM (ACHN [32]): 6.9%
Activity (ACHN [33]): 1.3%
viability at 1 µM (ACHN [34]): 93.2%
Activity (ACHN [35]): 6.8%
Activity (ACHN [36]): 21.8%
Activity (ACHN [37]): 19.5%
viability at 2 µM (ACHN [38]): 91.4%
IC50 (HepG2): 5.9 µM
IC50 (SGC-7901): 17 µM
Activity (ACHN [39]): 7.2%
